Measured values published in ChEMBL document CHEMBL4190381, “Biofilm inhibition and anti-Candida activity of a cationic lipo-benzamide molecule with twin-nonyl chain” (Bioorg Med Chem Lett, 2018).
Converted amounts (≈) assume the structure as drawn. The source made the active and inactive calls. The calls are words filed in the database; no cut-off is given here.

Key:
Candida albicans [1] = experiment: Antifungal activity against Candida albicans ATCC 90028 planktonic cells assessed as inhibition of fungal growth incubated for 48 hrs by broth microdilution assay; format: functional; details: for MIC80: ATCC 90028, 48 h
Method in brief: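 Broth microdilution against planktonic C. albicans ATCC 90028. MIC is the lowest concentration giving […] relative to the growth control. Percent inhibition is taken against an untreated growth control and plotted versus concentration.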

Candida albicans [2] = experiment: Antifungal activity against Candida albicans SC5314 assessed as inhibition of fungal growth incubated for 48 hrs by broth microdilution assay; format: functional; details: SC5314, 48 h
Method in brief: (§1)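 Broth microdilution against planktonic Candida cultures, with fluconazole as reference antifungal. MIC read as lowest concentration giving […] relative to a growth control without compound. Percentage inhibition versus growth control was plotted against concentration.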

Candida albicans [3] = experiment: Antifungal activity against Candida albicans Gu4 assessed as inhibition of fungal growth incubated for 48 hrs by broth microdilution assay; format: functional; details: Gu4, 48 h; method in brief: as §1
Candida albicans [4] = experiment: Inhibition of adhesion of Candida albicans ATCC 90028 on polystyrene surface up to 25 ug/ml incubated for 90 mins by MTT assay; format: functional, organism-based
Method in brief: (§2)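 1x10^6 C. albicans ATCC 90028 cells allowed to grow and adhere in polystyrene-coated 96-well wells; compound added at different time points to cover adhesion, biofilm formation or mature biofilm stages. Inhibition quantified by MTT metabolic assay against untreated growth control. BIC80 and BEC80 taken as concentrations giving 80% inhibition of formation or of mature biofilm respectively.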

Pichia kudriavzevii = experiment: Antifungal activity against Candida krusei MTCC 9215 assessed as inhibition of fungal growth incubated for 48 hrs by broth microdilution assay; format: functional; details: MTCC 9215, 48 h; method in brief: as §1
Nakaseomyces glabratus = experiment: Antifungal activity against Candida glabrata MTCC 3814 assessed as inhibition of fungal growth incubated for 48 hrs by broth microdilution assay; format: functional; details: MTCC 3814, 48 h; method in brief: as §1
Candida albicans [5] = experiment: Antibiofilm eradication activity against Candida albicans ATCC 90028 grown on polystyrene surface assessed as inhibition of mature biofilm formation added 24 hrs after biofilm maturation and measured after 48 hrs by MTT assay; format: functional; method in brief: as §2
Candida albicans [6] = experiment: Antibiofilm activity against Candida albicans ATCC 90028 grown on polystyrene surface assessed as inhibition of biofilm formation added immediately after cell adhesion by MTT assay; format: functional; method in brief: as §2
Candida albicans [7] = experiment: Antifungal activity against Candida albicans Gu5 assessed as inhibition of fungal growth incubated for 48 hrs by broth microdilution assay; format: functional; details: Gu5, 48 h; method in brief: as §1
Candida albicans [8] = experiment: Antifungal activity against Candida albicans DSY296 assessed as inhibition of fungal growth incubated for 48 hrs by broth microdilution assay; format: functional; details: DSY296, 48 h; method in brief: as §1
Candida tropicalis = experiment: Antifungal activity against Candida tropicalis MTCC 9038 assessed as inhibition of fungal growth incubated for 48 hrs by broth microdilution assay; format: functional; details: MTCC 9038, 48 h; method in brief: as §1
Candida parapsilosis = experiment: Antifungal activity against Candida parapsilosis MTCC 7043 assessed as inhibition of fungal growth incubated for 48 hrs by broth microdilution assay; format: functional; details: Lodderomyces parapsilosis, MTCC 7043, 48 h; method in brief: as §1
Candida albicans [9] = experiment: Antifungal activity against Candida albicans DSY294 assessed as inhibition of fungal growth incubated for 48 hrs by broth microdilution assay; format: functional; details: DSY294, 48 h; method in brief: as §1
Candida albicans [10] = experiment: Inhibition of adhesion of Candida albicans ATCC 90028 on polystyrene surface at 12.5 ug/ml incubated for 90 mins by MTT assay; format: functional; details: ATCC 90028, 1.5 h
Method in brief: (§3)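 C. albicans ATCC 90028 cells adhered to polystyrene wells with test compound. Adhesion is quantified by MTT metabolic assay and expressed as percent inhibition versus an untreated growth control. Fluconazole is the reference, tested up to 25 µg ml-1.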

Erythrocyte = experiment: Hemolytic activity in human erythrocytes assessed as induction of hemolysis incubated for 1 hr by spectrophotometry; format: cell-based
Method in brief: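 Human erythrocytes incubated with a range of concentrations. Released hemoglobin is measured spectrophotometrically and expressed as percent hemolysis. 1% Triton X-100 gives 100% lysis, and a buffer-treated sample is the negative control. HC90 is the concentration lysing 90% of RBCs.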

Candida albicans [11] = experiment: Toxicity in Candida albicans ATCC 90028 planktonic cells assessed as induction of nucleic acids release at 12.5 ug/ml incubated for 1 hr by spectrophotometry; format: organism-based
Method in brief: (§4)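 C. albicans cells incubated with increasing compound concentrations. Supernatant OD260 (nucleic acids) and OD280 (proteins) recorded to quantify macromolecule release on lysis.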

Candida albicans [12] = experiment: Toxicity in Candida albicans ATCC 90028 planktonic cells assessed as induction of morphological changes at 3.1 ug/ml incubated for 24 hrs by scanning electron Microscopy; format: organism-based
Method in brief: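 C. albicans ATCC 90028 cells incubated 24 h with 3.1 µg ml-1 compound. Surface morphology examined by scanning electron microscopy at 2500X and 5000X magnification against untreated cells.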

Candida albicans [13] = experiment: Inhibition of adhesion of Candida albicans ATCC 90028 on polystyrene surface incubated for 90 mins by MTT assay; format: functional, organism-based; method in brief: as §3
Candida albicans [14] = experiment: Toxicity in Candida albicans ATCC 90028 planktonic cells assessed as induction of protein release at 12.5 ug/ml incubated for 1 hr by spectrophotometry; format: organism-based; method in brief: as §4
Candida albicans [15] = experiment: Antibiofilm activity against Candida albicans ATCC 90028 grown on polystyrene surface assessed as inhibition of biofilm formation at 1.56 to 25 ug/ml added immediately after cell adhesion by bright-field microscopy; format: functional, organism-based
Method in brief: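 1x10^6 C. albicans ATCC 90028 cells allowed to adhere and grow in polystyrene 96-well wells; compound at 1.56, 3.12, 6.25, 12.5 and 25 µg ml-1; biofilm examined microscopically against an untreated growth control.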

[16] = Safety index, ratio of HC90 for hemolytic activity in human erythrocytes to MIC for antifungal activity against Candida albicans ATCC 90028 planktonic cells; format: toxicity, cell-based

Row | SMILES | growth inhibition (GI) (Candida albicans [1]) | MIC80 (Candida albicans [1]) [µg/mL] | MIC80 (Candida albicans [2]) [µg/mL] | MIC80 (Candida albicans [3]) [µg/mL] | MIC80 (Pichia kudriavzevii) [µg/mL] | MIC80 (Nakaseomyces glabratus) [µg/mL] | MIC80 (Candida albicans [7]) [µg/mL] | MIC80 (Candida albicans [8]) [µg/mL] | MIC80 (Candida tropicalis) [µg/mL] | MIC80 (Candida parapsilosis) [µg/mL] | MIC80 (Candida albicans [9]) [µg/mL] | further results
1 | CCCCCCCCCC[N+](C)(CCCCCCCCCC)CCNC(=O)c1ccc(OC)cc1.[I-] | Dose-dependent effect | ≤ 6.2 | – | – | – | – | – | – | – | – | – | –
2 | CCCCCCCC[N+](C)(CCCCCCCC)CCNC(=O)c1ccc(OC)cc1.[I-] | Dose-dependent effect | ≤ 6.2 | – | – | – | – | – | – | – | – | – | –
3 | OC(Cn1cncn1)(Cn1cncn1)c1ccc(F)cc1F [FLUCONAZOLE] | – | 4 (≈ 13.1 µM) | 2 (≈ 6.53 µM) | 4 (≈ 13.1 µM) | 64 (≈ 209 µM) | 4 (≈ 13.1 µM) | 128 (≈ 418 µM) | 128 (≈ 418 µM) | 4 (≈ 13.1 µM) | 2 (≈ 6.53 µM) | 4 (≈ 13.1 µM) | inhibition (Candida albicans [4]): inactive; inhibition (Candida albicans [5]): inactive; inhibition (Candida albicans [6]): inactive
4 | CCCCCCCCC[N+](C)(CCCCCCCCC)CCNC(=O)c1ccc(OC)cc1.[I-] | Dose-dependent effect | 3.1 | 1.5 | 3.1 | 1.5 | 1.5 | 3.1 | 1.5 | 0.7 | 1.5 | 1.5 | inhibition at 12.5 µg/mL (Candida albicans [10]): 90%; HC90 (Erythrocyte): 12.5 µg/mL; Activity (Candida albicans [11]): Non-Toxic; Activity (Candida albicans [12]): Non-Toxic; MBEC80 (Candida albicans [5]): 12.5 µg/mL; MBIC80 (Candida albicans [6]): 3.12 µg/mL; inhibition (Candida albicans [13]): Dose-dependent effect; Activity (Candida albicans [14]): Non-Toxic; Activity (Candida albicans [15]): Active; selectivity ratio [16]: 4
5 | CCCCCCCCCCC[N+](C)(CCCCCCCCCCC)CCNC(=O)c1ccc(OC)cc1.[I-] | Dose-dependent effect | ≤ 3.1 | – | – | – | – | – | – | – | – | – | –
